Series [1] concerns the target T1, Peroxisome proliferator-activated receptor alpha (Homo sapiens, UniProt Q07869).
T1 sequence (Q07869 whole entry): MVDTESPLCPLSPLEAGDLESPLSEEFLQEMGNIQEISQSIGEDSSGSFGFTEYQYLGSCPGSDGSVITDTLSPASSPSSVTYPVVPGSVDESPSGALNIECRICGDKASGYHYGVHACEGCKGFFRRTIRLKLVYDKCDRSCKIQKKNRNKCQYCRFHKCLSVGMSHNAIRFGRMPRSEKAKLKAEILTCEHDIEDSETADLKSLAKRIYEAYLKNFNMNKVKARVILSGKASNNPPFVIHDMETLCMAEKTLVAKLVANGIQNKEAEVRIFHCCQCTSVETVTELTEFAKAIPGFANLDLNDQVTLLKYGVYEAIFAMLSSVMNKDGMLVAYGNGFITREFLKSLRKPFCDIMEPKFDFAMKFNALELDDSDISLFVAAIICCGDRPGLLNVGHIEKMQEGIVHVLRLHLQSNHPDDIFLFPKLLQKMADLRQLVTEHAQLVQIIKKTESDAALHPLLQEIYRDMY
Kind of series: Agonist activity at human PPARalpha transfected in human HepG2 cells incubated for 18 hrs by Renilla/Firefly dual-luciferase reporter assay. The series is classed as cell-based. A general note: A reporter such as luciferase makes a cellular process visible.

In series [2] the target is T2, Peroxisome proliferator-activated receptor gamma (Homo sapiens, UniProt P37231).
T2 sequence (P37231 whole entry): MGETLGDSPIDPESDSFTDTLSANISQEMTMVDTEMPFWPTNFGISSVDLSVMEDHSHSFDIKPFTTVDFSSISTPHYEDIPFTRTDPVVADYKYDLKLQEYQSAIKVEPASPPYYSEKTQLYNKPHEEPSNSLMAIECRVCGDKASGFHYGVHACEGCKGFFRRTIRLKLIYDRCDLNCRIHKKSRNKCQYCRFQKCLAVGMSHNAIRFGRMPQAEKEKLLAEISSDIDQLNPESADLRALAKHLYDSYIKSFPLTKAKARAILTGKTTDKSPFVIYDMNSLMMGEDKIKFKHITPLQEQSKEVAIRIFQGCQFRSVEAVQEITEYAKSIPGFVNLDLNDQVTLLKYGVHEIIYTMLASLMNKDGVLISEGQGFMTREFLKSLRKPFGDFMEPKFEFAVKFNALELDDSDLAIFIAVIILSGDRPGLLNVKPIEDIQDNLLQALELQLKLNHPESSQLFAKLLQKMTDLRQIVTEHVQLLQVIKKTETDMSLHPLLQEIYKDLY
Kind of series: Agonist activity at human PPARgamma transfected in human HEK293 cells incubated for 18 hrs by Renilla/Firefly dual-luciferase reporter assay. The series is classed as cell-based.

Series [3] addresses T3, Peroxisome proliferator-activated receptor delta (Homo sapiens, UniProt Q03181).
T3 sequence (Q03181 whole entry): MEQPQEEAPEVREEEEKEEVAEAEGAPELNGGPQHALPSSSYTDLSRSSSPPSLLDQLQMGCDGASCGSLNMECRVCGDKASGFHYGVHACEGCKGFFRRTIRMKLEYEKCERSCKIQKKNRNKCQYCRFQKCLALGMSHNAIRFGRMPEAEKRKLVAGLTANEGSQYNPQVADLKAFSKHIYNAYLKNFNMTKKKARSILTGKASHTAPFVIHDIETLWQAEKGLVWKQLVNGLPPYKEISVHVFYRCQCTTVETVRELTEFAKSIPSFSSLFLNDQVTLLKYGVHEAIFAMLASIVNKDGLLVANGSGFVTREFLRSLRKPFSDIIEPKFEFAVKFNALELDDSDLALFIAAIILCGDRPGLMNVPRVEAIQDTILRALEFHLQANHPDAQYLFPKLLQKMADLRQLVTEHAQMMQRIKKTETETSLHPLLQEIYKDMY
The experiment in a line: Agonist activity at human PPARdelta transfected in human HEK293 cells incubated for 18 hrs by Renilla/Firefly dual-luciferase reporter assay. The series is classed as cell-based.

Series [4] is filed under the species Mus musculus. The following applies: dose 10.0 mg/kg, time 30.0 day.
Series [5] is filed under the species Mus musculus. The following applies: dose 10.0 mg/kg, time 30.0 day. This is another data set of the same source.
For series [6], the species on record is Mus musculus. As to conditions: dose 10.0 mg/kg, time 30.0 day. This is another data set of the same source.
For series [7], the species on record is Mus musculus. The following applies: dose 10.0 mg/kg, time 30.0 day. This is another data set of the same source.
The species named for series [8] is Mus musculus. The following applies: dose 10.0 mg/kg, time 30.0 day. The source holds these as a separate data set.
The nature of series [9]: Toxicity in ob/ob mouse assessed as weight gain at 10 mg/kg, po administered once daily for 30 days and measured every 5 days. It counts as organism-based. The following applies: in vivo, 720 h, time 30 day. Put shortly: (§1)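 Food and water intake measured daily and body weight every 5 days. n = 6, mean SD; Student's t-test vs vehicle, with one-way ANOVA/Tukey.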
Series [10] can be described thus: Induction of hepatic steatosis in ob/ob mouse at 10 mg/kg, po administered once daily for 30 days by hematoxylin-eosin staining based histopathological analysis. The series is classed as organism-based. As to conditions: in vivo, 720 h, time 30 day. Put shortly:
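Liver sections were stained with hematoxylin-eosin and viewed at 400× for steatosis and ballooning, with normal controls included.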

For series [11], the species on record is Mus musculus. As to conditions: dose 10.0 mg/kg, time 30.0 day. This is another data set of the same source.
The nature of series [12]: Cmax in Sprague-Dawley rat at 3 mg/kg, po measured for 24 hrs by LC-MS/MS analysis. As to conditions: in vivo. Set-up: route oral, dose 3 mg/kg, time 24 hrs. It counts as ADME, organism-based. Put shortly: (§2)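 Male SD rats (eight weeks old at purchase) dosed orally at 3 mg/kg. Plasma profile followed over 0–24 h to derive AUC0–24h, Cmax, CL and T1/2. Values are mean SD of four rats.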

Series [13] can be described thus: Toxicity in ob/ob mouse assessed as weight gain at 20 mg/kg, po administered once daily for 30 days and measured every 5 days. It counts as organism-based. As to conditions: in vivo, 720 h, time 30 day. The method in brief:
as §1

The nature of series [14]: Clearance in Sprague-Dawley rat at 3 mg/kg, po measured for 24 hrs by LC-MS/MS analysis. It counts as ADME, organism-based. The following applies: in vivo. The method in brief: as §2
Series [15] can be described thus: AUC (0 to 24 hrs) in Sprague-Dawley rat at 3 mg/kg, po measured after 24 hrs by LC-MS/MS analysis. It counts as ADME, organism-based. Set-up: route oral, time 24 hrs, dose 3 mg/kg. The following applies: in vivo. The method in brief:
as §2

Series [16] is described as follows: Half-life in Sprague-Dawley rat at 3 mg/kg, po measured for 24 hrs by LC-MS/MS analysis. It counts as ADME, organism-based. As to conditions: in vivo. The method in brief: as §2

Calls of active or inactive are those of the source. The rule behind the calls is not given here. A value given as a limit tells only on which side of the number the result lay.

For orientation: EC50 means the concentration needed to bring the measured effect to its halfway point. A low value points to higher potency in that assay. Take `CCCOc1ccc2c(c1)O/C(=C\c1cc(C)c(OC(C)(C)C(=O)O)c(C)c1)C2=O`: the half-maximal effective concentration (EC50) in series [1] turned out to be 6.91 µM.
The same measure, in the same setting: in the case of `CCCOc1ccc2c(c1)O/C(=C\c1cc(C)c(OCC(=O)O)c(C)c1)C2=O` it was over 10 µM.
The same measure, in the same setting: the value for `CCOc1ccc2c(c1)O/C(=C\c1cc(C)c(OCC(=O)O)c(C)c1)C2=O` was over 10 µM; that for `CCOc1ccc2c(c1)O/C(=C\c1cc(C)c(OC(C)(C)C(=O)O)c(C)c1)C2=O` was 4.64 µM.
Take `Cc1cc(/C=C2\Oc3cc(OCC(C)C)ccc3C2=O)cc(C)c1OCC(=O)O`: the concentration giving a half-maximal response (EC50) in series [1] was over 10 µM.
Still for that read-out and setting: in the case of `Cc1cc(/C=C2\Oc3cc(OCCC(C)C)ccc3C2=O)cc(C)c1OC(C)(C)C(=O)O` it was 7.72 µM.
Still for that read-out and setting: in the case of `Cc1cc(/C=C2\Oc3cc(OCC4CC4)ccc3C2=O)cc(C)c1OCC(=O)O` it was over 10 µM.
As to `COc1ccc2c(c1)O/C(=C\c1cc(C)c(OC(C)(C)C(=O)O)c(C)c1)C2=O`, the EC50 in [1] turned out to be 3.68 µM.
Consider `CSc1ccc(C(=O)/C=C/c2cc(C)c(OC(C)(C)C(=O)O)c(C)c2)cc1` [ELAFIBRANOR], for which the EC50 in series [2] worked out at 3.96 µM; in [1], 0.375 µM.
With `COc1ccc2c(c1)O/C(=C\c1cc(C)c(OCC(=O)O)c(C)c1)C2=O`, the 50% effective concentration (EC50) in series [3] was 3.22 µM; in [1], over 10 µM.
`CN(CCOc1ccc(CC2SC(=O)NC2=O)cc1)c1ccccn1` (stereo not given) [ROSIGLITAZONE]: the inhibition result in the series listed under Mus musculus [4], in the series listed under Mus musculus [5], in the series filed under Mus musculus [6], in the series listed under Mus musculus [7], in the series listed under Mus musculus [8] and in the series listed under Mus musculus [11] was “inactive” each time. For the same molecule, the Activity result in [9] and in [10] was “Toxic” each time.
What is called Cmax is the highest concentration seen after dosing. As a reminder, the CL/F is clearance divided by bioavailability, as obtained after extravascular dosing. What is called AUC(0-t) is the area under the concentration-time curve up to a stated or last time point. A lower AUC(0-t) goes with low exposure. What is called half-life is how long it takes for the measured level to halve. Higher therefore signals slow loss. For the molecule `Cc1cc(/C=C2\Oc3cc(OCC4CC4)ccc3C2=O)cc(C)c1OC(C)(C)C(=O)O`, in series [12], the Cmax was 8670 ng/mL. Further, the Activity result in series [13] was “Non-Toxic”. For the same molecule, the CL/F in series [14] was 0.351 mL/min/kg. For the same molecule, the area under the curve AUC(0-t) at 24 h in series [15] was found to be 51100 ng·h/mL. The half-life in series [16] was 3.85 h.

For the origin of these results see ChEMBL document CHEMBL4831519, “Discovery of the first-in-class dual PPARδ/γ partial agonist for the treatment of metabolic syndrome” (Eur J Med Chem, 2021).
